Measured values reported in ChEMBL document CHEMBL5653630, “Activation of the p53-MDM4 regulatory axis defines the anti-tumour response to PRMT5 inhibition through its role in regulating cellular splicing” (Sci Rep, 2018).
Values belong to the molecule of their own block, whether it stands above or below them. The source made the active and inactive calls. The rule behind the calls is not given here.

Experiments:
KMS-11 = assay: Antiproliferative activity against human KMS-11 cells assessed as cell growth inhibition incubated for 6 days by celltiter-glo assay; type: functional; conditions: KMS-11, 144 h, time 6 day
Procedure, shortened: (§1)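 Cells seeded in 384-well plates at an optimized density and held 24 h. CellTiter-Glo luminescence read at Day 0 and Day 6. Four-parameter fit. gIC50 = midpoint of the growth window between DMSO and T0. Curves required ≥1.5 population doublings.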

SCaBER = assay: Antiproliferative activity against human SCaBER cells assessed as cell growth inhibition incubated for 6 days by celltiter-glo assay; type: functional; conditions: 144 h, time 6 day
Z-138 [1] = assay: Induction of cell cycle arrest in human Z138 cells assessed as accumulation of cells at G1 phase cells incubated for 1 to 10 days by propidium iodide staining based flow cytometric analysis; type: functional; conditions: dose <= 1000.0 nM, time 1-10 day
Z-138 [2] = assay: Induction of cell cycle arrest in human Z138 cells assessed as decrease in 4n cell population measured upto 1000 nM measured for 2 to 5 days by propidium iodide staining based flow cytometric analysis; type: functional; conditions: time 2-5 day
Z-138 [3] = assay: Induction of apoptosis in human Z138 cells assessed as early apoptotic cells incubated for 6 days by annexin-V/FITC propidium iodide staining based flow cytometry analysis; type: functional, cell-based; conditions: dose 200.0 nM, time 6.0 day
JVM-2 = assay: Induction of apoptosis in human JVM-2 cells assessed as dead cells incubated for 6 days by annexin-V/FITC propidium iodide staining based flow cytometry analysis; type: functional, cell-based; conditions: dose <= 5000.0 nM, time 6.0 day
Z-138 [4] = assay: Antitumor activity against human Z138 cells xenografted in mouse assessed as reduction in tumor volume at 50 to 100 mg/kg, po BID measured for 10 days; type: functional, organism-based; conditions: dose 50-100 mg/kg, time 10.0 day
Z-138 [5] = assay: In vivo inhibition of PRMT5 in human Z138 cells xenografted in mouse assessed as increase in p53 level at 100 mg/kg, po BID measured for 7 days by immunohistochemical analysis; type: functional, organism-based; conditions: time 7.0 day
Z-138 [6] = assay: In vivo inhibition of PRMT5 in human Z138 cells xenografted in mouse assessed as increase in GADD45A expression at 100 mg/kg, po BID measured for 7 days; type: functional, organism-based; conditions: time 7.0 day
Z-138 [7] = assay: In vivo inhibition of PRMT5 in human Z138 cells xenografted in mouse assessed as increase in CDKN1 expression at 100 mg/kg, po BID measured for 7 days; type: functional, organism-based; conditions: time 7.0 day
A 172 = assay: Antiproliferative activity against human A-172 cells assessed as cell growth inhibition incubated for 6 days by celltiter-glo assay; type: functional; conditions: A 172, 144 h, time 6 day
MCF7 = assay: Antiproliferative activity against human MCF7 cells assessed as cell growth inhibition incubated for 6 days by celltiter-glo assay; type: functional; conditions: MCF7, 144 h, time 6 day; procedure, shortened: as §1
SiHa = assay: Antiproliferative activity against human SiHa cells assessed as cell growth inhibition incubated for 10 days; type: functional; conditions: 240 h, time 10 day
SW48 = assay: Antiproliferative activity against human SW48 cells assessed as cell growth inhibition incubated for 10 days; type: functional; conditions: SW48, 240 h, time 10 day
WiDr = assay: Antiproliferative activity against human WiDr cells assessed as cell growth inhibition incubated for 10 days; type: functional; conditions: 240 h, time 10 day
SW-403 = assay: Antiproliferative activity against human SW403 cells assessed as cell growth inhibition incubated for 10 days; type: functional; conditions: SW-403, 240 h, time 10 day
AN3-CA = assay: Antiproliferative activity against human AN3-CA cells assessed as cell growth inhibition incubated for 10 days; type: functional; conditions: 240 h, time 10 day
Procedure, shortened: (§2)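 Cells kept in RPMI-1640 with 10% FBS, 2 mM L-alanyl-L-glutamine and 1 mM Na pyruvate (or a special medium) at 37°C, 5% CO2. Compound added 24 h after seeding, 10 concentrations in 3.16-fold dilution, 0.1% DMSO final. Medium replaced and cells re-dosed at 168 h; 240 h incubation. Nuclei fixed, dye-stained and imaged. gIC50 = growth midway between untreated and time-zero cell counts, from a 4-parameter fit.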

SNU-16 = assay: Antiproliferative activity against human SNU-16 cells assessed as cell growth inhibition incubated for 10 days; type: functional; conditions: SNU-16, 240 h, time 10 day
SW1088 = assay: Antiproliferative activity against human SW1088 cells assessed as cell growth inhibition incubated for 10 days; type: functional; conditions: SW1088, 240 h, time 10 day
H4 = assay: Antiproliferative activity against human H4 cells assessed as cell growth inhibition incubated for 10 days; type: functional; conditions: H4, 240 h, time 10 day
Procedure, shortened: (§3)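 Outsourced panel run in 384-well plates. Cells were grown in RPMI-1640/10% FBS or a special medium at 37°C, 5% CO2. Compound was added 24 h after seeding as a 10-point, 3.16-fold series in 0.1% DMSO. Medium was refreshed and cells re-dosed at 168 h, with a time-zero plate kept. At 240 h cells were fixed, nuclei stained and imaged. gIC50 is growth midway between untreated and time zero, from a 4-parameter fit.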

SCC-4 = assay: Antiproliferative activity against human SCC-4 cells assessed as cell growth inhibition incubated for 10 days; type: functional; conditions: SCC-4, 240 h, time 10 day
769-P = assay: Antiproliferative activity against human 769-P cells assessed as cell growth inhibition incubated for 10 days; type: functional; conditions: 240 h, time 10 day; procedure, shortened: as §2
MeWo = assay: Antiproliferative activity against human MeWo cells assessed as cell growth inhibition incubated for 10 days; type: functional; conditions: 240 h, time 10 day
NCI-H520 = assay: Antiproliferative activity against human NCI-H520 cells assessed as cell growth inhibition incubated for 10 days; type: functional; conditions: NCI-H520, 240 h, time 10 day
SK-UT-1 = assay: Antiproliferative activity against human SK-UT-1 cells assessed as cell growth inhibition incubated for 10 days; type: functional; conditions: SK-UT-1, 240 h, time 10 day
MG-63 = assay: Antiproliferative activity against human MG-63 cells assessed as cell growth inhibition incubated for 10 days; type: functional; conditions: MG-63, 240 h, time 10 day
SK-LMS-1 = assay: Antiproliferative activity against human SK-LMS-1 cells assessed as cell growth inhibition incubated for 10 days; type: functional; conditions: SK-LMS-1, 240 h, time 10 day
DMS-273 = assay: Antiproliferative activity against human DMS-273 cells assessed as cell growth inhibition incubated for 10 days; type: functional; conditions: DMS-273, 240 h, time 10 day; procedure, shortened: as §3
[8] = Antiproliferative activity against human HLF cells assessed as cell growth inhibition incubated for 10 days; type: functional; conditions: 240 h, time 10 day; procedure, shortened: as §3
BHT-101 = assay: Antiproliferative activity against human BHT-101 cells assessed as cell growth inhibition incubated for 10 days; type: functional; conditions: BHT-101, 240 h, time 10 day; procedure, shortened: as §2
SW 954 = assay: Antiproliferative activity against human SW 954 cells assessed as cell growth inhibition incubated for 10 days; type: functional; conditions: SW 954, 240 h, time 10 day
[9] = molecular target: Protein arginine N-methyltransferase 5 (Homo sapiens) (UniProt O14744); assay: Inhibition of PRMT5 in human Z138 cells assessed as effect on FUBP1 level by measuring fold change by LC-MS/MS analysis relative to control; type: cell-based
[10] = molecular target: Protein arginine N-methyltransferase 5 (Homo sapiens) (UniProt O14744); assay: Inhibition of PRMT5 in human Z138 cells expressing full length MDM4 at 1 to 100000 nM incubated for 3 to 6 days; type: cell-based; conditions: dose 1-100000 nM, time 3-6 day
U-2940 = assay: Antiproliferative activity against human U-2940 cells assessed as reduction in cell viability; type: functional, cell-based

Protein arginine N-methyltransferase 5 (Homo sapiens), sequence (O14744 whole entry): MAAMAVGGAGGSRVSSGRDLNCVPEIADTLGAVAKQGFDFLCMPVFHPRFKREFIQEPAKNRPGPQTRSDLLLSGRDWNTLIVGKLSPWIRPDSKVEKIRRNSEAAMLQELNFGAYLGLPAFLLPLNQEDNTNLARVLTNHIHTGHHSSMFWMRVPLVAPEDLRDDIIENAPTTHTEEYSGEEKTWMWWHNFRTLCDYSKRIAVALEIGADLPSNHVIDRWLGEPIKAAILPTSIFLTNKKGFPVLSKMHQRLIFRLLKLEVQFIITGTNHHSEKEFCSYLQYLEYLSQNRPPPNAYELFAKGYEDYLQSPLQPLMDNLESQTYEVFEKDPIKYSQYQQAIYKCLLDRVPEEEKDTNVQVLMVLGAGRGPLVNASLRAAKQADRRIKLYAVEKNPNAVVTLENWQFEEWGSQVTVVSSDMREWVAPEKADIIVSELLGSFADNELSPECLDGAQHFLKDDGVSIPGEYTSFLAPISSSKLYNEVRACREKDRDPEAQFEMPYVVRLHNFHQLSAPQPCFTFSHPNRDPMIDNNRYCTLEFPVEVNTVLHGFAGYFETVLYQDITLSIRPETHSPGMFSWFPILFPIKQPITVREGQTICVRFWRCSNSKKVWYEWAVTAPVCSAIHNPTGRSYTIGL

SMILES: CC(=O)N1CCC(Nc2cc(C(=O)NC[C@H](O)CN3CCc4ccccc4C3)ncn2)CC1 [PEMRAMETOSTAT]
- GI50 (KMS-11): 66 nM
- GI50 (SCaBER): 198 nM
- Activity (Z-138 [1]): Dose-Dependent Effect
- Activity (Z-138 [2]): Active
- Activity (Z-138 [3]): Dose-Dependent Effect
- Activity (JVM-2): Dose-Dependent Effect
- Activity (Z-138 [4]): Active
- inhibition (Z-138 [5]): Active
- inhibition (Z-138 [6]): Active
- inhibition (Z-138 [7]): Active

- GI50 (MCF7): 215 nM
- GI50 (SW48): 10000 nM
- GI50 (SW-403): 153 nM
- GI50 (SNU-16): 34.4 nM
- GI50 (SW1088): 40.5 nM
- GI50 (NCI-H520): 15.6 nM
- GI50 (SK-UT-1): 42.1 nM
- GI50 (SK-LMS-1): 113 nM
- fold change (FC) [9]: -6.6
- inhibition [10]: inactive
SMILES: O=C(NC[C@H](O)CN1CCc2ccccc2C1)c1ccnc(NC2CCC2)c1
- GI50 (A 172): 590 nM
- GI50 (SiHa): 2510 nM
- GI50 (WiDr): 505 nM
- GI50 (AN3-CA): 254 nM
- GI50 (H4): 151 nM
- GI50 (SCC-4): 286 nM
- GI50 (769-P): 203 nM
- GI50 (MeWo): 249 nM
- GI50 (MG-63): 96 nM
- GI50 (DMS-273): 298 nM
- GI50 [8]: 87.7 nM
- GI50 (BHT-101): 214 nM
- GI50 (SW 954): 10000 nM
- Activity (U-2940): Active
